This passage reports IC50, Activity and Kapp results from ChEMBL document CHEMBL3751708, “Structure guided design of potential inhibitors of human calcium-calmodulin dependent protein kinase IV containing pyrimidine scaffold” (Bioorg Med Chem Lett, 2016).

The subject of series [1] is HEK293. The series is described as follows: Cytotoxicity against human HEK293 cells after 48 hrs by MTT assay. Format: cell-based. The note with it: HEK293, 48 h. For orientation: Tetrazolium dyes change colour on reduction, which living cells bring about.
The subject of series [2] is HEK293. In words: Cytotoxicity against human HEK293 cells up to 25 uM after 48 hrs by MTT assay. Format: cell-based. Particulars: hek293, 48 h. In a few lines:
(§1)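 HEK293 cells at 7000 per well, triplicates, treated the next day with inhibitors at 5-150 μM for 48 h. MTT was then added to fresh DMEM for 4-5 h at 37 °C. Formazan was dissolved in DMSO and read at 570 nm. Viability given as percent of untreated control.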

Series [3] in a line: Cytotoxicity against human HuH7 cells after 48 hrs by MTT assay. Format: functional, cell-based. The note with it: Huh-7, 48 h. In a few lines: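 Exponentially growing HuH7 hepatoma cells at 7000 per well, triplicates, dosed the next day with inhibitors at 5-150 μM for 48 h; curcumin served as positive control. MTT was then added in fresh DMEM for 4-5 h at 37 °C, and formazan was dissolved in DMSO and read at 570 nm. IC50 was derived from percent viability; three independent experiments, mean ± S.D.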

In series [4] the target is T1, Calcium/calmodulin-dependent protein kinase type IV (Homo sapiens) (UniProt Q16566).
T1 sequence (whole entry): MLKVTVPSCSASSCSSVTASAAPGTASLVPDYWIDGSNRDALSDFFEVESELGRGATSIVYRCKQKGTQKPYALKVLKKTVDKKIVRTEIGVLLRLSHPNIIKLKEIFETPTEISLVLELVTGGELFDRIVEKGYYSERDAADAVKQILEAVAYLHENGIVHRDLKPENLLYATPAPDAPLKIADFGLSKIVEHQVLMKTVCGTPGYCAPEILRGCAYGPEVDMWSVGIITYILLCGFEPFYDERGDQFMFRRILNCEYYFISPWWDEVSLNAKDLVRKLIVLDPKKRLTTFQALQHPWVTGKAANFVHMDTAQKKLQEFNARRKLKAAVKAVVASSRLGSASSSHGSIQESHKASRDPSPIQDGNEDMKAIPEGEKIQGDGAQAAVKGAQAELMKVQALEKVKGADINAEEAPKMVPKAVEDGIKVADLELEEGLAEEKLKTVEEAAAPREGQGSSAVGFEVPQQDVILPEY
In words: Binding affinity to human CAMK4 at pH 7.4 by fluorescence emission spectra analysis. In a few lines:
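Recombinant CAMKIV kinase domain at 4 μM in 50 mM phosphate pH 7.4 with 150 mM NaCl, 25 °C. Titrated from a 1.0 mM ligand stock up to 132 μM final. Ligands were diluted from DMSO stock and dialyzed in buffer beforehand. Excitation at 280 nm, tryptophan emission read over 300-400 nm. Ka and n taken from a modified Stern–Volmer plot; three measurements.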

Series [5] has as its system HEK293. The series is described as follows: Cytotoxicity against human HEK293 cells up to 50 uM after 48 hrs by MTT assay. The class given is cell-based. The note with it: hek293, 48 h. In outline: as §1

Structures are written as SMILES.

Consider `N#Cc1cccnc1N1CCN(c2cc(Oc3cccc4cccnc34)ncn2)CC1`, for which the IC50 in the series with HEK293 [1] was above 400 µM; in series [3], 104 µM. Also, the Activity result in the series with HEK293 [2] is given as “Non-toxic”. Besides, the Kapp in series [4] is 4.6 ×10⁵ /M.

Turning to `Nc1cccc(Oc2cc(Oc3cccc4cccnc34)ncn2)c1`, the figures for the IC50 (in the series with HEK293 [1]; in series [3]) were 400 µM and 116 µM, respectively. For the same compound, the Activity result in the series with HEK293 [2] is recorded as “Non-toxic”. Besides, the Kapp in series [4] was determined as 1.6 ×10⁵ /M.

As for `COc1ccc(Nc2cc(N3CCNCC3)ncn2)cc1`, in the series with HEK293 [5], the Activity result is “Non-toxic”. Moreover, the IC50 is above 400 µM with HEK293 [1] and 46 µM in series [3]. In addition, the Kapp in series [4] stood at 2.2 ×10⁸ /M.

With `COc1cc(/C=C/C(=O)CC(=O)/C=C/c2ccc(O)c(OC)c2)ccc1O` [CURCUMIN], the values for the IC50 (in the series on HEK293 [1]; in series [3]) were above 400 µM and 48 µM, respectively.

The IC50 is the point on the concentration scale where inhibition reaches its midpoint.
